Bioassay records as filed in PubChem.
Cav3 T inh: Cav3.2 calcium influx blockers – cell-based, Fluo-4 calcium fluorescence, FDSS, MLSMR library, primary screen; Voltage-dependent T-type calcium channel subunit alpha-1H (Homo sapiens), O95180; B-score at 10 µM; actives 4% (n = 100,000); Cav3.2-expressing cells; active compounds read low;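 active means single-dose well whose peak fluorescence ratio is a statistical outlier from its plate by either plate-standardised score or position-corrected B-score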
HIV Rev-RRE inh: HIV-1 Rev-RRE binding inhibitors, primary screen, biochemical, FRET, protein-RNA interaction. P05866. Rev peptide-RRE RNA binding. inhibition, % at 8 µM. actives 0.79% (n = 97,000). AID 704, 2007;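 active means inhibition above the screen-wide mean plus 3 SD, cut at about 35% in these data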;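 further: 0% = median DMSO wells and 100% = median Neomycin B control wells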
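Probe or stimulus: fluorescein-Rev peptide as binding partner; assay system: Cy5-tagged RRE RNA duplex with fluorescein-tagged Rev peptide; timing: 5 min compound–RNA preincubation, then 15 min with peptide, 25 °C; medium: HEPES pH 7.5 buffer with KCl, MgCl2, NaCl and EDTA; signal: fluorescein-to-Cy5 FRET, 480 nm excitation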
PLK1 PBD inh: Plk1 polo box domain binding inhibitors, primary screen, biochemical, fluorescence polarization. Serine/threonine-protein kinase PLK1 (Homo sapiens), P53350. Plk1 PBD phosphopeptide binding. inhibition, %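 (tested at about 20 µM)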. actives 0.13% (n = 97,000); in the data active means inhibition above about 34%, passing the limit was not always enough
PLK1 kinase inh: human PLK1 kinase inhibitors, primary screen, biochemical, TR-FRET; recombinant PLK1 kinase, TR-FRET peptide phosphorylation; Serine/threonine-protein kinase PLK1 (Homo sapiens), P53350; AID 619, 2007; inhibition, % at 10 µM; actives 0.53% (n = 97,000);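 active means inhibition of 50% or more in the single-concentration screen; inactive means inhibition below 50%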;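 further: 0% = DMSO max control and 100% = H-89 dihydrochloride min control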
FAK inh: FAK kinase inhibitors, primary screen, biochemical | Focal adhesion kinase 1 (Homo sapiens), Q05397 | biochemical FAK kinase activity assay | inhibition, %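 (tested at 7 µM)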 | actives 0.84% (n = 97,000); in the data active means inhibition above about 19%;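 further: 0% = DMSO and 100% = reference compound high control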
Pyk2 oligo antag: antagonists of Pyk2 self-association, primary screen, Q293 cells, FERM NanoBiT luminescence, HTS; Protein-tyrosine kinase 2-beta (Homo sapiens), Q14289; active compounds read low; z-score (the deposit names both 25 µM and 10 µM); actives 0.83% (n = 99,000); AID 1347419, 2020;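 active means Z-score of -3 or lower, scaled per plate to the spread of control and sample wells; inactive means z-score above -3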;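 further: negative z-score means lost luminescence so less FERM oligomerization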
* = called active by the depositor; nt = no result given; [ ] = dose if it differs, or a comment. Shown are actives, neighbours in structure and some others; about 5.8% of the full set was active somewhere.

SMILES | Cav3 T inh | HIV Rev-RRE inh | PLK1 PBD inh | PLK1 kinase inh | FAK inh | Pyk2 oligo antag
O=C(CSc1nnc(-c2ccccn2)n1Cc1ccco1)c1ccccc1 | -0.33 | 4 | 4 | -1 | -1 | -0.07
COc1ccccc1CO/N=C/c1cccn1-c1nccc(N(C)C)c1C#N | -1.4 | 15 | 0 | -16 | -1 | -0.06
CCN1CC=C2C(C#N)=C(N)C(C#N)(C#N)C(CCc3ccccc3)C2C1 (stereo unspecified) | -2.4 | 86*[fluorescence artefact?] | -32 | 6 | 2 | -0.82
C=CCN1C(=O)/C(=C/c2ccc(N(C)C)cc2)S/C1=N\c1nnc(CC)s1 | nt | 131*[fluorescence artefact?] | -91 | -40 | -2 | nt
Cn1cc(C(=O)c2ccc(Cl)cc2Cl)cc1C(=O)N/N=C(\N)COc1ccccc1 | -6.6* | -4 | 9 | 2 | 3 | 0.69
COc1ccc(NC(=O)CN(c2ccccc2)S(=O)(=O)N(C)C)cc1OC | -0.47 | 3 | 1 | -8 | 0 | 0.43
Nc1cc(-c2ccccc2)nn1Cc1ccc(Cl)cc1 | -5.8* | 2 | 30 | -11 | -8 | -0.59
O=C(Nc1nc(=S)ss1)c1ccc(Cl)cc1Cl | -11* | 0 | -27 | -7 | -2 | 0.74
COC(=O)c1c(-c2ccccc2)csc1N | -0.38 | 1 | -9 | 32 | -1 | 0.01
O=C(O)Cn1c(SCCOc2ccccc2F)nc2ccccc21 | -5.3* | 2 | -6 | -11 | -1 | 1.6
NS(=O)(=O)c1ccc(NC(=S)NCc2ccc(Cl)cc2)cc1 | -1.2 | 0 | -2 | -12 | 0 | 0.96
CC1CCCC(C)N1C(=O)CSc1nnc(C2CCCCC2)o1 (stereo unspecified) | 0.29 | nt | nt | nt | nt | 0.48
Cc1ccc(C2C=C(c3ccccc3)Nc3ncnn32)cc1 (stereo unspecified) | -0.46 | nt | nt | nt | nt | nt
COc1ccc2nc(N3CCCC3)c(C#N)cc2c1 | -3.6* | 47* | -32 | -19 | 4 | 0.89
Cc1ccc2cc(CN(Cc3ccc4c(c3)OCO4)Cc3nnnn3Cc3ccco3)c(=O)[nH]c2c1 | -6.7* | 6 | 10 | 1 | 5 | 0.58
O=c1c(-c2nnc(SCc3ccc(Cl)cc3)o2)cccn1Cc1ccccc1 | -2 | 6 | -12 | -9 | 1 | -0.86
COc1ccc(C2C(C(=O)c3cccs3)=C(O)C(=O)N2c2nnc(C)s2)cc1OC (stereo unspecified) | -1 | 107*[fluorescence artefact?] | 7 | -8 | -3 | -0.84
CCOC(=O)C1(P(=O)(c2ccc(Cl)cc2)c2ccc(Cl)cc2)CCC1 | -6.3* | 6 | 3 | -10 | -1 | 0.69
C=CCn1c(SCC(=O)N2CCOCC2)nc2scc(-c3ccco3)c2c1=O | 3.5* | nt | nt | nt | nt | 1.4
CCOc1cc(C(=O)NC(C)c2ccncc2)cc(OCC)c1OCC (stereo unspecified) | 1.8 | 1 | 8 | -13 | -2 | 0.54
CCN(CCNC(=O)CN1CCN(Cc2ccc(Cl)cc2)C1=O)c1ccccc1 | -4* | 9 | 9 | -6 | -1 | 0.82
CCOC(=O)c1[nH]c(=O)[nH]c1COC(=O)c1cc2ccccc2o1 | -0.041 | 4 | 2 | -4 | -1 | 0.75
O=C(NCCCN1CCN(c2cccc(Cl)c2)CC1)C1(S(=O)(=O)c2ccc(Cl)cc2)CC1 | -6.9* | 13 | 4 | -10 | -2 | 0.73
COC(=O)C1=C(N)Oc2cc(C)n(C)c(=O)c2C1c1ccc(Cl)cc1 (stereo unspecified) | -0.9 | nt | nt | nt | nt | -2
CCCCC(=O)OCCNC(=O)c1cc2ccccc2oc1=O | 0.18 | 10 | -11 | 2 | 0 | 0.13
SMILES | Cav3 T inh | HIV Rev-RRE inh | PLK1 PBD inh | PLK1 kinase inh | FAK inh | Pyk2 oligo antag
Cc1ccccc1NC(=O)c1ccc(-c2ccc(Cl)cc2Cl)o1 | -7.5* | 15 | -7 | -6 | 1 | -0.23
CC(C)CC(=O)NC1(C(F)(F)F)C(=O)Nc2c1c(=O)n(C)c(=O)n2C (stereo unspecified) | -0.016 | 8 | -18 | -3 | 0 | -0.7
COc1cccc(C2(O)CCN(C(=O)Cc3cccnc3)CC2)c1 | 0.33 | 6 | 4 | -2 | -2 | 0.48
CCc1c(C)sc(NC(=O)c2cc(-c3ccco3)on2)c1C#N | 0.38 | 4 | 2 | -18 | -4 | 0.29
CCOC(=O)C1=C(CSc2nc3c(cc2C#N)CN(C)CC3)OC(N)=C(C#N)C1c1ccccc1 (stereo unspecified) | -0.47 | 57* | 2 | -4 | 17 | -0.66
COC(=O)CSc1nc(C)cc(C(F)(F)F)c1C#N | -0.06 | 11 | 12 | -5 | -6 | -0.11
Cc1ccc(-n2c(Cc3cccs3)nnc2SCC(=O)Nc2ccc(F)c(F)c2)cc1 | -1.5 | 8 | -9 | 17 | 5 | -2.3
Cc1cc(Nc2nc3ccccc3[nH]c2=O)n(-c2ccccc2)n1 | 0.45 | nt | nt | nt | nt | -0.46
CCOc1ccc2[nH]c(=O)c(C(c3nnnn3Cc3ccco3)N3CCCC(C)C3)cc2c1 (stereo unspecified) | -5.9* | 6 | 10 | -4 | -8 | -0.09
COc1ccc(SCC(=O)c2cc(C)c(OC(=S)N(C)C)c(C)c2)cc1 | -4.5* | 17 | 12 | -4 | 2 | -0.53
Cc1cccc(C)c1NC(=O)C1(N(Cc2ccco2)C(=O)CC2NC(=O)NC2=O)CCCC1 (stereo unspecified) | -0.64 | 4 | -3 | -8 | -4 | 1.1
Cc1cccc(C(=O)N2CCN(c3ccc([N+](=O)[O-])c(N4CCOCC4)c3)CC2)c1 | 3.7* | 8 | 3 | -12 | 3 | -1.6
COC(=O)c1c(CSc2ccc(C)c(C)c2)noc1C(=O)NCc1ccc(OC)cc1 | -2.2 | 5 | 6 | -4 | 0 | nt
O=C(CSc1nc2ccccc2[nH]1)Nc1ccc(F)c(F)c1 | -4.4* | -2 | 27 | -5 | 0 | 0.38
CC(=O)C1=C(O)C(=O)N(c2cc(C(C)(C)C)on2)C1c1ccc(C(C)C)cc1 (stereo unspecified) | -4.2* | 4 | 5 | -9 | -4 | -1.1
CCC(Oc1ccccc1)C(=O)N1CC(C)CC(C)C1 (stereo unspecified) | -0.1 | 5 | -15 | -7 | 0 | 1.7
O=C(CCNc1ccc(Cl)c(C(F)(F)F)c1)c1ccco1 | -5.1* | 13 | -26 | -10 | 2 | 0.97
CC(C)(C)SCCNC(=O)CSCc1ccc([N+](=O)[O-])cc1 | -0.26 | 2 | 16 | -7 | 3 | 0.55
CC(C)(C)c1nnc2sc(SCCN3C(=O)c4ccccc4C3=O)nn2c1=O | -0.34 | 9 | 14 | -4 | 8 | 0.29
C/C(Cn1nc([N+](=O)[O-])cc1C)=N\NC(=O)c1cccc(Br)c1 | -0.097 | 8 | 11 | -13 | 8 | 0.48
Cc1ccc(/C=N/NC(=O)c2csc3c2CCCC3)cc1 | -4.9* | 7 | 19 | 5 | -5 | -0.12
